Measurements: ChEMBL document CHEMBL1127060 (1993)
The source made the active and inactive calls. The calls are words filed in the database; no cut-off is given here.

Columns and labels:
[1] = organism: Oryctolagus cuniculus; assay: Tested for relaxation of carbachol-contracted rabbit aorta at 37 degree C; Potency equal to 2MeSATP; assay type: functional
[2] = Agonism at turkey erythrocyte P2Y receptor.; assay type: functional, Meleagris gallopavo
Summary of the method: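 Turkey erythrocytes labeled 18–24 h at 37 °C with 2-[3H]myo-inositol in inositol-free DMEM; ghosts made by hypotonic lysis (5 mM Na phosphate pH 7.4, 5 mM MgCl2, 1 mM EGTA). PLC assay: ~175 μg protein ghosts, 1 μM GTPγS, Hepes pH 7.0 medium with 424 μM CaCl2, 2 mM EGTA; 5 min, 30 °C; total [3H]inositol phosphates by anion exchange; K0.5 averaged from 3–8 curves.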

[3] = organism: Cavia porcellus; assay: Tested for contraction of guinea pig isolated urinary bladder detrusor muscle at 37 degree C; Potency equal to ATP; assay type: functional; settings: Muscle tissue
[4] = organism: Cavia porcellus; assay: Tested for contraction of guinea pig vas deferens at 37 degree C; Potency equal to ATP; assay type: functional
[5] = organism: Cavia porcellus; assay: Tested for relaxation of carbachol-contracted guinea pig taenia coli at 37 degree C; assay type: functional
Summary of the method: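 Carbachol-precontracted guinea pig taenia coli segments in 37 °C organ baths with oxygenated Krebs solution. Tension changes were recorded in response to increasing nucleotide concentrations. At least two determinations. Responses were expressed as % relaxation of the carbachol-induced contraction and reported as pD2. ATP was tested on every preparation.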

[6] = organism: Oryctolagus cuniculus; assay: Tested for contraction of rabbit saphenous artery produced by 1 uM alpha,beta-MeATP at 37 degree C; Potency equal to ATP; assay type: functional
[7] = organism: Oryctolagus cuniculus; assay: Tested for relaxation of carbachol-contracted rabbit mesenteric artery at 37 degree C; Potency equal to 2MeSATP; assay type: functional
[8] = organism: Oryctolagus cuniculus; assay: Tested for relaxation of carbachol-contracted rabbit mesenteric artery at 37 degree C; Less potent than or equal 2MeSATP; assay type: functional
[9] = organism: Cavia porcellus; assay: Tested for contraction of guinea pig vas deferens at 37 degree C; Less potent than or equal to ATP; assay type: functional
[10] = organism: Oryctolagus cuniculus; assay: Tested for contraction of rabbit saphenous artery produced by 1 uM alpha,beta-MeATP at 37 degree C; Not active; assay type: functional
[11] = organism: Oryctolagus cuniculus; assay: Tested for relaxation of carbachol-contracted rabbit aorta at 37 degree C; More potent than or equal to 2MeSATP; assay type: functional
[12] = organism: Cavia porcellus; assay: Tested for relaxation of carbachol-contracted guinea pig taenia coli at 37 degree C; Potency equal to ATP; assay type: functional
[13] = organism: Cavia porcellus; assay: Tested for contraction of guinea pig isolated urinary bladder detrusor muscle at 37 degree C; Less potent than or equal to ATP; assay type: functional; settings: Muscle tissue

| SMILES | Relative activity [1] | K 0.5 [2] | Relative activity [3] | Relative activity [4] | Relative activity [5] | Relative activity [6] | Relative activity [7] | Relative activity [8] | Relative activity [9] | Relative activity [10] | Relative activity [11] | Relative activity [12] | Relative activity [13] |
| --- | --- | --- | --- | --- | --- | --- | --- | --- | --- | --- | --- | --- | --- |
| Nc1ncnc2c1ncn2[C@@H]1O[C@H](COP(=O)(O)OP(=O)(O)OP(=O)(O)O)[C@@H](O)[C@H]1O [ADENOSINE TRIPHOSPHATE] | 4.5 | 2800 nM | Active | 3.5 | 6.2 | Active | 6 | – | – | – | – | – | – |
| Nc1nc(SCCc2ccc([N+](=O)[O-])cc2)nc2c1ncn2C1O[C@H](COP(=O)(O)O)[C@@H](O)[C@H]1O (some centres undefined) | – | 3000 nM | – | – | – | – | – | 5.4 | Partially active | inactive | 6.1 | 6.5 | Partially active |
